Reference: ChEMBL document CHEMBL4004794, “Identification of Neuroprotective Spoxazomicin and Oxachelin Glycosides via Chemoenzymatic Glycosyl-Scanning” (J Nat Prod, 2017)
The source made the active and inactive calls. The rule behind the calls is not given here.

Key:
[1] = test system: Staphylococcus aureus; test: Antibacterial activity against Staphylococcus aureus ATCC 6538 at <= 60 to 120 uM; assay type: functional
Method in brief: (§1)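 Run in triplicate by the group's previously reported protocols. Compounds were tested up to 60–120 μM against bacteria and yeast, and up to 20 μM against non-small-cell lung A549 cells. Bacterial strains were S. aureus ATCC 6538, M. luteus NRRL B-287, E. coli NRRL B-3708 and S. enterica ATCC 10708. The yeast was S. cerevisiae ATCC 204508.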

[2] = test system: Escherichia coli; test: Antibacterial activity against Escherichia coli NRRL B-3708 at <= 60 to 120 uM; assay type: functional; method in brief: as §1
[3] = test system: Saccharomyces cerevisiae; test: Antifungal activity against Saccharomyces cerevisiae ATCC 204508 at <= 60 to 120 uM; assay type: functional; method in brief: as §1
[4] = test system: Micrococcus luteus; test: Antibacterial activity against Micrococcus luteus NRRL B-287 at <= 60 to 120 uM; assay type: functional; method in brief: as §1
[5] = test system: Salmonella enterica subsp. enterica serovar Choleraesuis str. ATCC 10708; test: Antibacterial activity against Salmonella enterica ATCC 10708 at <= 60 to 120 uM; assay type: functional
Method in brief: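 Run in triplicate against S. enterica ATCC 10708, a strain obtained from ATCC. Compounds were tested at concentrations up to ≤60−120 μM.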

[6] = test system: A549; test: Cytotoxicity against human A549 cells at <= 20 uM; assay type: functional, cell-based; method in brief: as §1
[7] = test system: Hippocampal neurone; test: Neuroprotective activity against EtOH-induced cytotoxicity in Sprague-Dawley rat primary hippocampal neurons assessed as decrease in propidium iodide uptake at 0.1 to 1 uM after 48 hrs by fluorescence microscopic method; assay type: functional, cell-based
Method in brief: (§2)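 Rat hippocampus-derived primary cell cultures were exposed for 48 h to 100 mM EtOH, with or without compound (0.01–1.0 μM, dose–response). A DMSO control was included. Damage was read as propidium iodide uptake into compromised cells.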

[8] = test system: Hippocampal neurone; test: Neuroprotective activity against EtOH-induced cytotoxicity in Sprague-Dawley rat primary hippocampal neurons assessed as decrease in propidium iodide uptake at 0.01 to 0.1 uM after 48 hrs by fluorescence microscopic method; assay type: functional, cell-based; method in brief: as §2
[9] = test system: Hippocampal neurone; test: Neuroprotective activity against EtOH-induced cytotoxicity in Sprague-Dawley rat primary hippocampal neurons assessed as decrease in propidium iodide uptake at 1 uM after 48 hrs by fluorescence microscopic method; assay type: functional, cell-based; method in brief: as §2
[10] = test system: Hippocampal neurone; test: Neuroprotective activity against EtOH-induced cytotoxicity in Sprague-Dawley rat primary hippocampal neurons assessed as decrease in propidium iodide uptake at 0.01 to 1 uM after 48 hrs by fluorescence microscopic method; assay type: functional, cell-based; method in brief: as §2

## C[C@H](CO)NC(=O)c1ccccc1O[C@@H]1O[C@H](CO)[C@@H](O)[C@H](O)[C@H]1O
[1]
  Activity: inactive
[2]
  Activity: inactive
[3]
  Activity: inactive
[4]
  Activity: inactive
[5]
  Activity: inactive
[6]
  Activity: inactive

## NC(=O)[C@@H]1COC(c2ccccc2O[C@@H]2O[C@H](CO)[C@@H](O)[C@H](O)[C@H]2O)=N1
[1]
  Activity: inactive
[2]
  Activity: inactive
[3]
  Activity: inactive
[7]
  Activity: Active
[4]
  Activity: inactive
[5]
  Activity: inactive
[6]
  Activity: inactive
[8]
  Activity: inactive

## O=CN(O)CCC[C@@H](NC(=O)[C@H](CO)NC(=O)[C@@H]1COC(c2ccccc2O)=N1)C(=O)NCCC(=O)N[C@@H]1CCCN(O)C1=O
[1]
  Activity: inactive
[2]
  Activity: inactive
[3]
  Activity: inactive
[4]
  Activity: inactive
[5]
  Activity: inactive
[6]
  Activity: inactive

## O=C(NC(CO)CO)c1ccccc1O
[1]
  Activity: inactive
[2]
  Activity: inactive
[3]
  Activity: inactive
[4]
  Activity: inactive
[5]
  Activity: inactive
[6]
  Activity: inactive

## C[C@H](CO)NC(=O)c1ccccc1O[C@@H]1O[C@H](CO)[C@@H](O)[C@H](O)[C@H]1N
[1]
  Activity: inactive
[2]
  Activity: inactive
[3]
  Activity: inactive
[4]
  Activity: inactive
[5]
  Activity: inactive
[6]
  Activity: inactive

## OC[C@@H]1COC(c2ccccc2O[C@@H]2O[C@H](CO)[C@@H](O)[C@H](O)[C@H]2O)=N1
[1]
  Activity: inactive
[2]
  Activity: inactive
[3]
  Activity: inactive
[4]
  Activity: inactive
[5]
  Activity: inactive
[9]
  Activity: inactive
[6]
  Activity: inactive
[8]
  Activity: Active

## O=C(NC(CO)CO)c1ccccc1O[C@@H]1O[C@H](CO)[C@@H](O)[C@H](O)[C@H]1O
[1]
  Activity: inactive
[2]
  Activity: inactive
[3]
  Activity: inactive
[4]
  Activity: inactive
[5]
  Activity: inactive
[6]
  Activity: inactive

## N[C@H]1[C@H](Oc2ccccc2C(=O)NC(CO)CO)O[C@H](CO)[C@@H](O)[C@@H]1O
[1]
  Activity: inactive
[2]
  Activity: inactive
[3]
  Activity: inactive
[4]
  Activity: inactive
[5]
  Activity: inactive
[6]
  Activity: inactive

## N[C@H]1[C@H](Oc2ccccc2C2=N[C@H](CO)CO2)O[C@H](CO)[C@@H](O)[C@@H]1O
[1]
  Activity: inactive
[2]
  Activity: inactive
[3]
  Activity: inactive
[10]
  Activity: inactive
[4]
  Activity: inactive
[5]
  Activity: inactive
[6]
  Activity: inactive

## OC[C@H]1O[C@@H](OC[C@@H]2COC(c3ccccc3O)=N2)[C@H](O)[C@@H](O)[C@@H]1O
[1]
  Activity: inactive
[2]
  Activity: inactive
[3]
  Activity: inactive
[4]
  Activity: inactive
[5]
  Activity: inactive
[6]
  Activity: inactive

## C[C@@H](CO)NC(=O)c1ccccc1O
[1]
  Activity: inactive
[2]
  Activity: inactive
[3]
  Activity: inactive
[4]
  Activity: inactive
[5]
  Activity: inactive
[6]
  Activity: inactive

## OC[C@@H]1COC(c2ccccc2O)=N1
[1]
  Activity: inactive
[2]
  Activity: inactive
[3]
  Activity: inactive
[4]
  Activity: inactive
[5]
  Activity: inactive
[6]
  Activity: inactive

## N[C@H]1[C@H](Oc2ccccc2C2=N[C@H](C(=O)N[C@@H](CO)C(=O)N[C@H](CCCN(O)C=O)C(=O)NCCC(=O)N[C@@H]3CCCN(O)C3=O)CO2)O[C@H](CO)[C@@H](O)[C@@H]1O
[1]
  Activity: inactive
[2]
  Activity: inactive
[3]
  Activity: inactive
[4]
  Activity: inactive
[5]
  Activity: inactive
[6]
  Activity: inactive

## NC(=O)[C@@H]1COC(c2ccccc2O)=N1
[1]
  Activity: inactive
[2]
  Activity: inactive
[3]
  Activity: inactive
[4]
  Activity: inactive
[5]
  Activity: inactive
[6]
  Activity: inactive

## C[C@@H](CO)NC(=O)c1ccccc1O[C@@H]1O[C@H](CO)[C@@H](O)[C@H](O)[C@H]1O
[1]
  Activity: inactive
[2]
  Activity: inactive
[3]
  Activity: inactive
[4]
  Activity: inactive
[5]
  Activity: inactive
[6]
  Activity: inactive

## C[C@@H](CO)NC(=O)c1ccccc1O[C@@H]1O[C@H](CO)[C@@H](O)[C@H](O)[C@H]1N
[1]
  Activity: inactive
[2]
  Activity: inactive
[3]
  Activity: inactive
[4]
  Activity: inactive
[5]
  Activity: inactive
[6]
  Activity: inactive

## O=CN(O)CCC[C@@H](NC(=O)[C@H](CO)NC(=O)[C@@H]1COC(c2ccccc2O[C@@H]2O[C@H](CO)[C@@H](O)[C@H](O)[C@H]2O)=N1)C(=O)NCCC(=O)N[C@@H]1CCCN(O)C1=O
[1]
  Activity: inactive
[2]
  Activity: inactive
[3]
  Activity: inactive
[4]
  Activity: inactive
[5]
  Activity: inactive
[6]
  Activity: inactive

## C[C@H](CO)NC(=O)c1ccccc1O
[1]
  Activity: inactive
[2]
  Activity: inactive
[3]
  Activity: inactive
[4]
  Activity: inactive
[5]
  Activity: inactive
[6]
  Activity: inactive
